A short description of data set [1]: Cytotoxicity against human MDM cells by neutral red staining at 10 uM. The format is cell-based.
The nature of data set [2]: Cytotoxicity against human MDM cells by neutral red staining. The data set is classed as cell-based. A digest of the protocol:
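Fifty percent cytotoxic concentration in monocyte-derived macrophages, assessed by neutral red staining.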

In data set [3] the test system is Plasma. Put plainly: Inhibition of PAF-induced platelet aggregation in rabbit platelet-rich plasma. The following applies: Oryctolagus cuniculus. The format is functional. A digest of the protocol:
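Rabbit platelet-rich plasma was prepared from New Zealand rabbit auricular-artery blood collected in 3.8% citrate (pH 7.4) and spun 15 min at 1200 rpm. Antagonists in EtOH (10⁻² to 10⁻⁷ M) were added to stirred PRP for 2 min, then challenged with 2.5 nM PAF. Aggregation was followed by light transmission against a PAF-alone control. IC50 was taken from dose–response curves (five or six determinations).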

A short description of data set [4]: Cytotoxicity against human MDM cells by neutral red staining at 1 uM. The data set is classed as cell-based.
Data set [5] has as its system Human immunodeficiency virus 1. As to the kind of experiment: Antiviral activity against HIV1 BAL in human MDM cells. Particulars: Human immunodeficiency virus 1, BAL; call rule not given here. The data set is classed as functional, organism-based. A digest of the protocol:
(§1)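 Monocyte-derived macrophages were infected with the macrophage-tropic HIV-1/Ba-L strain. HIV-1 replication was read as reverse transcriptase activity in culture supernatants. Values come from a single measurement.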

Data set [6] is described as follows: Bioavailability in Sprague-Dawley rat at 500 mg/kg, po normalized to 1 mg/kg. The data set is classed as ADME, organism-based. Particulars: in vivo. A digest of the protocol: (§2)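 Single dose given to male Sprague–Dawley rats, three animals. Each animal received 100 mg/kg iv and 500 mg/kg orally. Plasma Cmax, t1/2, AUC and oral bioavailability were determined, and all parameters were normalized to a 1 mg/kg dose so the two routes could be compared.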

Data set [7] in a line: Partition coefficient, log P of the compound. The data set is classed as physicochemical. The following applies: octanol/water.
The subject of data set [8] is Rattus norvegicus. As to the kind of experiment: AUC in Sprague-Dawley rat at 500 mg/kg, po normalized to 1 mg/kg. The format is ADME, organism-based, Plasma. Particulars: in vivo. A digest of the protocol:
as §2

The nature of data set [9]: Half life in Sprague-Dawley rat at 500 mg/kg, po normalized to 1 mg/kg. The following applies: in vivo. The data set is classed as ADME, organism-based. A digest of the protocol:
as §2

Data set [10] concerns Rattus norvegicus. As to the kind of experiment: Cmax in Sprague-Dawley rat at 500 mg/kg, po normalized to 1 mg/kg. The following applies: in vivo. The format is ADME, organism-based. Details: dose 500 mg/kg, route oral. A digest of the protocol:
as §2

In data set [11] the test system is Rattus norvegicus. Put plainly: Cmax in Sprague-Dawley rat at 100 mg/kg, iv normalized to 1 mg/kg. The following applies: in vivo. The format is ADME, organism-based. Also noted: dose 100 mg/kg, route intravenous. A digest of the protocol:
as §2

In data set [12] the test system is Rattus norvegicus. Put plainly: AUC in Sprague-Dawley rat at 100 mg/kg, iv normalized to 1 mg/kg. The data set is classed as ADME, organism-based, Plasma. Particulars: in vivo. A digest of the protocol: as §2
A short description of data set [13]: Half life in Sprague-Dawley rat at 100 mg/kg, iv normalized to 1 mg/kg. The following applies: in vivo. The format is ADME, organism-based. A digest of the protocol: as §2
For data set [14], the species on record is Mus musculus. Put plainly: Blood-brain transfer coefficient in OF1 mouse by in situ brain perfusion method. The data set is classed as ADME, organism-based. The following applies: in vivo. A digest of the protocol:
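In situ brain perfusion in anaesthetized mice (ip xylazine 8 mg/kg, ketamine 140 mg/kg) through a right common carotid catheter. Perfusate was bicarbonate-buffered saline with 9 mM D-glucose, gassed 95% O2/5% CO2, pH 7.4, 37 °C, carrying [³H]tracer at 0.3–0.4 μCi/mL, with [¹⁴C]sucrose as vascular marker. Brain distribution volume was computed from right-hemisphere radioactivity; five animals.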

Data set [15] deals with Human immunodeficiency virus 1. As to the kind of experiment: Inhibition of HIV1 BAL replication in MDM cells assessed by measuring reverse transcriptase at 100 uM. The data set is classed as functional. Particulars: Human immunodeficiency virus 1, BAL. A digest of the protocol: as §1

The record followed here is ChEMBL document CHEMBL1149263, “Structure-activity relationships in platelet-activating factor. 12. Synthesis and biological evaluation of platelet-activating factor antagonists with anti-HIV-1 activity” (J Med Chem, 2004).

pIC50: −log10 of the molar value.

What is called CC50 is the concentration that lowers cell viability or growth by half. Low readings indicate harm at low concentration, high ones better tolerance by the cells. One may read the pIC50 as the negative decadic logarithm of the IC50, by convention in mol/L. A high value points to a low IC50. Turning to `CCN(CC)C(=S)OCC1CN(C(=O)c2cc(OC)c(OC)c(OC)c2)CCN1C(=O)c1cc(OC)c(OC)c(OC)c1` (stereo not drawn), the Activity entry in data set [1] is on record as “Toxic”; in [4], “Not Active”. This compound also showed a CC50 in [2] above 1 µM. The pIC50 in data set [3] was below 5.30.
For `CCCN(CCC)C(=O)NCC1CN(C(=O)c2cc(OC)c(OC)c(OC)c2)CCN1C(=O)c1cc(OC)c(OC)c(OC)c1` (stereo not drawn), the pIC50 in data set [5] and in data set [3] was below 5.00 in each case. The same compound had a CC50 in data set [2] above 100 µM.
Consider `CCCCNC(=O)OCC1CN(C(=O)c2cc(OC)c(OC)c(OC)c2)CCN1C(=O)c1cc(OC)c(OC)c(OC)c1` (stereo not drawn), for which the pIC50 was 5.00 in [5] and 6.17 in data set [3]. Moreover, the CC50 in data set [2] is above 100 µM.
In the same order, the values of `COc1cc(C(=O)N2CCN(C(=O)c3cc(OC)c(OC)c(OC)c3)C(CNC(=O)OC(C)C)C2)cc(OC)c1OC` (stereo not drawn) are 4.60, 5.30 and above 100 µM.
One may read the bioavailability as dose-corrected exposure relative to a reference, in per cent. In general, logP refers to a log measure of how a compound divides between an organic and an aqueous phase. A lower logP goes with a more hydrophilic compound. One may read the AUC as the area under the concentration-time curve, a measure of exposure. A low value points to less exposure. As a reminder, the half-life is how long it takes for the measured level to halve. A high value points to slow loss. In general, Cmax refers to the highest concentration seen after dosing. Consider `CCN(CC)C(=O)OCC1CN(C(=O)c2cc(OC)c(OC)c(OC)c2)CCN1C(=O)c1cc(OC)c(OC)c(OC)c1` (stereo not drawn) [PMS-601], for which the bioavailability in data set [6] is 10.9%. This compound registered a log partition coefficient (logP) in data set [7] of 0.8. Moreover, the AUC was 177 ng·h/mL in data set [8] and 1828 ng·h/mL in [12]. The half-life is 137 min in data set [9] and 128 min in data set [13]. Besides, the peak concentration (Cmax) in data set [10] was 33 ng/mL; in [11] it was 861 ng/mL. Further, the figures for the pIC50 in data set [5] and in [3] were 4.96 and 5.10, respectively. Besides, the CC50 in [2] was above 1000 µM.
For `CCN(CC)C(=O)NCC1CN(C(=O)c2cc(OC)c(OC)c(OC)c2)CCN1C(=O)c1cc(OC)c(OC)c(OC)c1` (stereo not drawn), the pIC50 in data set [5] is 4.40; in data set [3], below 5.00. The compound further registered a CC50 in data set [2] above 100 µM.
With `[3H]COc1c(OC)cc(C(=O)N2CCN(C(=O)c3cc(OC)c(OC)c(OC)c3)C(COC(=O)N(CC)CC)C2)cc1OC` (stereo not drawn), the Kin in [14] came out at 1.02 µL/s/g.
For orientation: inhibition means the relative decrease from the control value, in per cent. Low values mean a weak effect, high ones a strong effect. The compound `CCCN(CCC)C(=O)OCC1CN(C(=O)c2cc(OC)c(OC)c(OC)c2)CCN1C(=O)c1cc(OC)c(OC)c(OC)c1` (stereo not drawn) gave an inhibition at 100 µM in data set [15] of 66%. The same compound displayed a CC50 in [2] above 100 µM. The compound also showed a pIC50 in data set [3] of 6.43.
In the same order, the values of `COc1cc(C(=O)N2CCN(C(=O)c3cc(OC)c(OC)c(OC)c3)C(COC(=S)N(C)C)C2)cc(OC)c1OC` (stereo not drawn) are 76%, above 100 µM and 5.80.
Regarding `CCCCCCNC(=O)NCC1CN(C(=O)c2cc(OC)c(OC)c(OC)c2)CCN1C(=O)c1cc(OC)c(OC)c(OC)c1` (stereo not drawn), the pIC50 is 6.00 in [5] and below 5.00 in data set [3]. The compound further came in with a CC50 in [2] above 100 µM.
Turning to `COc1cc(C(=O)N2CCN(C(=O)c3cc(OC)c(OC)c(OC)c3)C(CNC(=O)Nc3c(C)cccc3C)C2)cc(OC)c1OC` (stereo not drawn), the figures for the pIC50 in data set [5] and in data set [3] were 4.49 and below 5.00, respectively. The compound also had a CC50 in data set [2] above 100 µM.
In the same order, the values of `CCC(=O)OCC1CN(C(=O)c2cc(OC)c(OC)c(OC)c2)CCN1C(=O)c1cc(OC)c(OC)c(OC)c1` (stereo not drawn) are below 4.00, 6.80 and above 100 µM.
